The subject of test [1] is Salmonella typhimurium. The test is described as follows: In vitro minimum inhibitory concentration for Salmonella Typhimurium (ATCC-14028) by agar dilution method. Type of test: functional, Salmonella enterica subsp. enterica serovar Typhimurium. As to conditions: Salmonella enterica; read-out: MIC. In short, it runs like this:
(§1)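 Two-fold serial dilutions of each compound dispersed in Mueller-Hinton agar; plates spot-inoculated with 2 μL of standard test strain at 10^7 CFU/mL, incubated 37 °C for 20 h; MIC read as lowest concentration inhibiting growth.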

The test system of test [2] is Citrobacter freundii. The test is described as follows: In vitro minimum inhibitory concentration for Citrobacter freundii (ATCC-8090) by agar dilution method. Type of test: functional. As to conditions: Citrobacter freundii; read-out: MIC. A digest of the protocol: as §1
Test [3] concerns Enterobacter cloacae. The test is described as follows: In vitro minimum inhibitory concentration for Enterobacter cloacae (ATCC-27508) by agar dilution method. Type of test: functional. As to conditions: Enterobacter cloacae; read-out: MIC. In short, it runs like this:
as §1

The subject of test [4] is Staphylococcus epidermidis. Nature of the test: In vitro minimum inhibitory concentration for Staphylococcus epidermidis (ATCC-12228) by agar dilution method. Type of test: functional. The settings on record: Staphylococcus epidermidis; read-out: MIC. In short, it runs like this: as §1
The subject of test [5] is Escherichia coli. Nature of the test: In vitro minimum inhibitory concentration for Escherichia coli (ATCC-10536) by agar dilution method. As to conditions: Escherichia coli; read-out: MIC. Type of test: functional. A digest of the protocol: as §1
The test system of test [6] is Serratia marcescens. The test is described as follows: In vitro minimum inhibitory concentration for Serratia marcescens (ATCC-27117) by agar dilution method. Type of test: functional. As to conditions: Serratia marcescens; read-out: MIC. A digest of the protocol: as §1
For test [7], the system named is Staphylococcus aureus. Nature of the test: In vitro minimum inhibitory concentration for Staphylococcus aureus (ATCC 6538p) by agar dilution method. As to conditions: Staphylococcus aureus, ATCC 6538p; read-out: MIC. It is filed as functional. In short, it runs like this: as §1
The test system of test [8] is Klebsiella pneumoniae. The test is described as follows: In vitro minimum inhibitory concentration for Klebsiella pneumoniae (ATCC-10031) by agar dilution method. It is filed as functional. The settings on record: Klebsiella pneumoniae; read-out: MIC.
Test [9] relates to Pseudomonas aeruginosa. The test is described as follows: In vitro minimum inhibitory concentration for Pseudomonas aeruginosa (ATCC-27853) by agar dilution method. It is filed as functional. The settings on record: Pseudomonas aeruginosa; read-out: MIC. In short, it runs like this: as §1
Test [10] has as its system Klebsiella aerogenes. Nature of the test: In vitro minimum inhibitory concentration for Enterobacter aerogenes (ATCC-29751) by agar dilution method. Type of test: functional. As to conditions: Klebsiella aerogenes; read-out: MIC. In short, it runs like this:
as §1

The subject of test [11] is Pseudomonas aeruginosa. Nature of the test: In vitro minimum inhibitory concentration for Pseudomonas aeruginosa (ATCC 10145) by agar dilution method. It is filed as functional. In short, it runs like this:
as §1

Test [12] deals with Proteus vulgaris. Nature of the test: In vitro minimum inhibitory concentration for Proteus vulgaris (ATCC-6059) by agar dilution method. Type of test: functional. The settings on record: Proteus vulgaris; read-out: MIC. In short, it runs like this:
as §1

Converted amounts (≈) assume the structure as drawn.

For the compound `C[n+]1cc(Cc2ccccc2)c(N)nc1SCC1=C(C(=O)[O-])N2C(=O)C(NC(=O)/C(=N\OC(C)(C)C(=O)O)c3cnc(N)s3)C2SC1` (centres undefined), the minimal inhibitory concentration (MIC) amounted to 0.5 µg/mL (≈ 0.716 µM) in test [1]; 0.06 µg/mL (≈ 0.0859 µM) in [2]; 0.03 µg/mL (≈ 0.0429 µM) in test [3]; 2 µg/mL (≈ 2.86 µM) in test [4]; 0.25 µg/mL (≈ 0.358 µM) in test [5]; 0.5 µg/mL (≈ 0.716 µM) in test [6]. The MIC in [7] is 8 µg/mL (≈ 11.4 µM); in [8] it was 0.06 µg/mL (≈ 0.0859 µM); in test [9], 8 µg/mL (≈ 11.4 µM); in test [10], 1 µg/mL (≈ 1.43 µM); in test [11], 16 µg/mL (≈ 22.9 µM); in test [12], 0.5 µg/mL (≈ 0.716 µM).
For the compound `CC(C)(O/N=C(\C(=O)NC1C(=O)N2C(C(=O)O)=C(CSc3nccc(O)n3)CSC12)c1cnc(N)s1)C(=O)O` (centres undefined), the MIC is 64 µg/mL (≈ 107 µM) in [1]; 8 µg/mL (≈ 13.4 µM) in test [2]; 4 µg/mL (≈ 6.72 µM) in [3]; greater than 128 µg/mL in [4]; 8 µg/mL (≈ 13.4 µM) in test [5]; 16 µg/mL (≈ 26.9 µM) in [6]. Moreover, the MIC was greater than 128 µg/mL in [7]; 8 µg/mL (≈ 13.4 µM) in test [8]; greater than 128 µg/mL in test [9]; 32 µg/mL (≈ 53.7 µM) in test [10]; greater than 128 µg/mL in test [11]; 2 µg/mL (≈ 3.36 µM) in test [12].
Regarding `CC(C)(O/N=C(\C(=O)NC1C(=O)N2C(C(=O)[O-])=C(CSc3nc(N)cc(N)[n+]3-c3ccc(O)cc3)CSC12)c1cnc(N)s1)C(=O)O` (centres undefined), the MIC was determined as 0.5 µg/mL (≈ 0.712 µM) in [1]; 0.25 µg/mL (≈ 0.356 µM) in test [2]; 0.06 µg/mL (≈ 0.0855 µM) in test [3]; 2 µg/mL (≈ 2.85 µM) in [4]; 0.25 µg/mL (≈ 0.356 µM) in test [5]; 0.5 µg/mL (≈ 0.712 µM) in test [6]. In addition, the MIC in test [7] amounted to 4 µg/mL (≈ 5.7 µM); in test [8], 0.13 µg/mL (≈ 0.185 µM); in [9], 1 µg/mL (≈ 1.42 µM); in test [10] it was 2 µg/mL (≈ 2.85 µM); in test [11] it was 2 µg/mL (≈ 2.85 µM); in test [12], 0.13 µg/mL (≈ 0.185 µM).
Take `Cc1ccc(-[n+]2c(N)cc(N)nc2SCC2=C(C(=O)[O-])N3C(=O)C(NC(=O)/C(=N\OC(C)(C)C(=O)O)c4cnc(N)s4)C3SC2)c(C)c1` (centres undefined): the MIC was 2 µg/mL (≈ 2.8 µM) in test [1]; 2 µg/mL (≈ 2.8 µM) in test [2]; 0.13 µg/mL (≈ 0.182 µM) in test [3]; 2 µg/mL (≈ 2.8 µM) in test [4]; 0.5 µg/mL (≈ 0.7 µM) in test [5]; 2 µg/mL (≈ 2.8 µM) in test [6]. In addition, the MIC is 4 µg/mL (≈ 5.6 µM) in test [7]; 0.13 µg/mL (≈ 0.182 µM) in [8]; 2 µg/mL (≈ 2.8 µM) in [9]; 2 µg/mL (≈ 2.8 µM) in test [10]; 8 µg/mL (≈ 11.2 µM) in test [11]; 0.25 µg/mL (≈ 0.35 µM) in test [12].
For `Cc1cc(C)[n+](C)c(SCC2=C(C(=O)[O-])N3C(=O)C(NC(=O)/C(=N\OC(C)(C)C(=O)O)c4cnc(N)s4)C3SC2)n1` (centres undefined), the MIC in test [1] amounted to 0.5 µg/mL (≈ 0.804 µM); in test [2], 0.25 µg/mL (≈ 0.402 µM); in test [3], 0.06 µg/mL (≈ 0.0965 µM); in test [4], 8 µg/mL (≈ 12.9 µM); in test [5], 0.13 µg/mL (≈ 0.209 µM); in test [6], 0.25 µg/mL (≈ 0.402 µM). Also, the MIC in test [7] came out at 8 µg/mL (≈ 12.9 µM); in test [8], 0.13 µg/mL (≈ 0.209 µM); in [9], 4 µg/mL (≈ 6.43 µM); in test [10], 4 µg/mL (≈ 6.43 µM); in [11] it was 4 µg/mL (≈ 6.43 µM); in test [12], 0.06 µg/mL (≈ 0.0965 µM).
Turning to `CC(C)(O/N=C(\C(=O)NC1C(=O)N2C(C(=O)O)=C(CSc3nc(O)cc(O)n3)CSC12)c1cnc(N)s1)C(=O)O` (centres undefined), the MIC in [1] was 8 µg/mL (≈ 13.1 µM); in test [2], 8 µg/mL (≈ 13.1 µM); in test [3], 1 µg/mL (≈ 1.63 µM); in [4], greater than 128 µg/mL; in test [5], 4 µg/mL (≈ 6.54 µM); in test [6], 4 µg/mL (≈ 6.54 µM). Besides, the MIC in test [7] is greater than 128 µg/mL; in [8], 2 µg/mL (≈ 3.27 µM); in test [9] it was 32 µg/mL (≈ 52.3 µM); in [10], 32 µg/mL (≈ 52.3 µM); in test [11] it was 32 µg/mL (≈ 52.3 µM); in test [12] it was 0.25 µg/mL (≈ 0.409 µM).
As for `Cn1c(O)c[n+]2c(SCC3=C(C(=O)[O-])N4C(=O)C(NC(=O)/C(=N\OC(C)(C)C(=O)O)c5cnc(N)s5)C4SC3)nc(N)cc12` (centres undefined), the MIC turned out to be 0.5 µg/mL (≈ 0.753 µM) in test [1]; 0.25 µg/mL (≈ 0.377 µM) in test [2]; 0.03 µg/mL (≈ 0.0452 µM) in test [3]; 4 µg/mL (≈ 6.03 µM) in test [4]; 0.13 µg/mL (≈ 0.196 µM) in [5]; 0.5 µg/mL (≈ 0.753 µM) in test [6]. Besides, the MIC in test [7] came out at 16 µg/mL (≈ 24.1 µM); in test [8] it was 0.13 µg/mL (≈ 0.196 µM); in [9], 4 µg/mL (≈ 6.03 µM); in test [10] it was 4 µg/mL (≈ 6.03 µM); in test [11], 4 µg/mL (≈ 6.03 µM); in [12] it was 0.06 µg/mL (≈ 0.0904 µM).

The record behind these values is ChEMBL document CHEMBL1127395, “Synthesis and antimicrobial activity of novel 3-[(aminopyrimidiniumyl)thio]methyl cephalosporins” (1994).
